Measured values from PMC4698108 (Mucosal immunology, 2015).

Assays:
[1] = test system: Vβ6+ CD4+ T cells in lung and BAL; experiment: TCR Vβ6 expression on CD4+ T cells after BeO exposure; format: in vivo, HLA-DP2 Tg FVB/N mice
Procedure, shortened: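 HLA-DP2 Tg FVB/N mice, 6–8 weeks old, were anesthetized with isoflurane and given 100 μg BeO by oropharyngeal aspiration on days 0, 1, 2, 14, 15, 18 and 19, then sacrificed on day 21. BAL used three 0.5 ml PBS instillations, pooled from 20 mice. Lungs were collagenase-digested (1 mg/ml, 30 min, 37°C). Cells were stained with a seven-mAb anti-Vβ panel, and small versus blasting lymphocytes were gated by forward/side scatter.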

[2] = test system: HLA-DP2 variants with substitutions at positions 26, 68 and 69 of the β-chain; format: cell-based, human
Procedure, shortened: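 Human AV22 and murine Vβ6⁺ transfectomas were given BeSO₄ presented by fibroblasts expressing wild-type HLA-DP2 or β-chain variants carrying alanine, glutamine or lysine at positions 26, 68 or 69. Be-induced IL-2 (pg/ml) was measured by ELISA.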

[3] = BAL cells pooled from 20 BeO-exposed HLA-DP2 Tg mice

Row | Structure (SMILES) | frequency of CD4+ T cells expressing Vβ6, blasting (large forward scatter) T cells [1, 3] | frequency of CD4+ T cells expressing Vβ6, small lymphocyte gate [1, 3] | percentage of BAL CD4+ T cells expressing Vβ6 ([1]; BAL of BeO-exposed mice, overall value given in text, unexposed lung 11.1%) | Be-induced IL-2 secretion with the EA68 HLA-DP2 β-chain variant ([2]; AV22 transfectoma (Figure 4B)) | Be-induced IL-2 secretion with amino acid substitutions at positions 26, 68 and 69 of the HLA-DP2 β-chain ([2]; human TCR AV22 and five murine T cell transfectomas, alanine, glutamine or lysine substitutions (Figure 4B))
1 | [Be]=[O] [BeO, Be oxide] | 22.5% | 13.7% | 16.8% | – | –
2 | O=S(=O)([O-])[O-].[Be+2] [BeSO4] | – | – | – | partial reduction in IL-2 secretion | abrogated Be-induced IL-2 secretion
